Published values pooled from the literature.
Lines come from different studies, so protocols differ. pEC50, pIC50, pKd, pKi: −log10 of the molar value.
PCNA: Proliferating cell nuclear antigen (PCNA, Homo sapiens, UniProt P12004)
CYP1B1: Cytochrome P450 1B1 (CYP1B1, Homo sapiens, UniProt Q16678)
ADRB2: Beta-2 adrenergic receptor (ADRB2, Homo sapiens, UniProt P07550)
Ntsr1: Neurotensin receptor type 1 (Ntsr1, Rattus norvegicus, UniProt P20789)
MMP2: 72 kDa type IV collagenase (MMP2, Homo sapiens, UniProt P08253)
F10 trypsin-like site: Coagulation factor X, trypsin-like site (F10, Homo sapiens, UniProt P00742)

| SMILES | target | test | conditions | endpoint | value |
| --- | --- | --- | --- | --- | --- |
| CC[C@H](C)[C@H](NC(=O)[C@H](CCCCN)NC(=O)[C@H](CO)NC(=O)[C@H](CC(=O)O)NC(=O)[C@H](CCCCN)NC(=O)[C@H](CCCCN)NC(=O)CNC(=O)[C@H](Cc1c[nH]cn1)NC(=O)[C@@H](N)CCC(N)=O)C(=O)N[C@H](C(=O)N[C@@H](CC(=O)O)C(=O)N[C@@H](Cc1c[nH]cn1)C(=O)N[C@@H](Cc1ccccc1)C(=O)N[C@@H](CCSC)C(=O)N[C@@H](C)C(=O)N[C@@H](CC(C)C)C(=O)N1CCC[C@H]1C(=O)N[C@@H](CCCCN)C(=O)N[C@@H](C)C(=O)O)[C@@H](C)O | PCNA | binding, ITC | pH 7.4 | pKd | 5.37 |
| CCCCNNC(=O)c1ccc(Br)cc1 | Histone deacetylase 7 (HDAC7, Homo sapiens, UniProt Q8WUI4) | enzyme activity, inhibitor, fluorescence | – | pIC50 | < 4.00 |
| c1ccc2c(c1)-c1cccc3cccc-2c13 | CYP1B1 | binding, absorbance | pH 7.4 | pKd | 5.80 |
| C[C@H](N)Cn1ncc2ccc3c(c21)CCCO3 | ADRB2 | ligand displacement, radioligand | – | pIC50 | 6.32 |
| CC[C@H](C)[C@H](NC(=O)[C@H](CCCCN)NC(=O)[C@H](CO)NC(=O)[C@H](CC(=O)O)NC(=O)[C@H](CCCCN)NC(=O)[C@H](CCCCN)NC(=O)CNC(=O)[C@H](Cc1c[nH]cn1)NC(=O)[C@@H](N)CCC(N)=O)C(=O)N[C@H](C(=O)N[C@@H](CC(=O)O)C(=O)N[C@@H](Cc1c[nH]cn1)C(=O)N[C@@H](Cc1ccccc1)C(=O)N[C@@H](CCSC)C(=O)N[C@@H](CCCNC(=N)N)C(=O)N[C@@H](CC(C)C)C(=O)N1CCC[C@H]1C(=O)N[C@@H](CCCCN)C(=O)N[C@@H](C)C(=O)O)[C@@H](C)O | PCNA | binding, ITC | pH 7.4 | pKd | 5.48 |
| CCc1c(C(=O)N[C@H](C(=O)O)C2CCCCC2)nn(-c2ccnc3cc(Cl)ccc23)c1-c1c(OC)cccc1OC | Ntsr1 | calcium signal, antagonist, fluorescence | – | Kb | > 10 µM |
| CC#CCOc1ccc(S(=O)(=O)CC2CS2)cc1 (racemic) | MMP2 | enzyme activity, inhibitor, fluorescence | – | pIC50 | 4.59 |
| CC(C)(C)[C@H](NC(=O)[C@H](CCCNC(=N)N)NC(=O)Cc1ccc(CNC(=N)N)cc1)C(=O)N[C@@H](CCONC(=N)N)C(=O)NCc1ccc(C(=N)N)cc1 | F10 trypsin-like site | enzyme activity, inhibitor | pH 8 | pKi | 4.82 |
| CC[C@H](C)[C@H](NC(=O)[C@H](CCCCN)NC(=O)[C@H](CO)NC(=O)[C@H](CC(=O)O)NC(=O)[C@H](CCCCN)NC(=O)[C@H](CCCCN)NC(=O)CNC(=O)[C@H](Cc1c[nH]cn1)NC(=O)[C@@H](N)CCC(N)=O)C(=O)N[C@H](C(=O)N[C@@H](CC(=O)O)C(=O)N[C@@H](Cc1c[nH]cn1)C(=O)N[C@@H](Cc1ccccc1)C(=O)N[C@@H](C)C(=O)N[C@@H](CCCNC(=N)N)C(=O)N[C@@H](CC(C)C)C(=O)N1CCC[C@H]1C(=O)N[C@@H](CCCCN)C(=O)N[C@@H](C)C(=O)O)[C@@H](C)O | PCNA | binding, ITC | pH 7.4 | pKd | 5.78 |
| COc1cc(N)c(Cl)cc1C(=O)NC1CN2CCC1CC2 (centres unmarked) | ADRB2 | ligand displacement, radioligand | cell membranes | pIC50 | 3.61 |
| CC[C@H](C)[C@H](NC(=O)[C@H](CC(C)C)NC(=O)[C@H](CO)NC(=O)[C@H](CC(=O)O)NC(=O)[C@H](CCCCN)NC(=O)[C@H](CCCCN)NC(=O)CNC(=O)[C@H](Cc1c[nH]cn1)NC(=O)[C@@H](N)CCC(N)=O)C(=O)N[C@H](C(=O)N[C@@H](CC(=O)O)C(=O)N[C@@H](Cc1c[nH]cn1)C(=O)N[C@@H](Cc1ccccc1)C(=O)N[C@@H](CCSC)C(=O)N[C@@H](CCCNC(=N)N)C(=O)N[C@@H](CC(C)C)C(=O)N1CCC[C@H]1C(=O)N[C@@H](CCCCN)C(=O)N[C@@H](C)C(=O)O)[C@@H](C)O | PCNA | binding, ITC | pH 7.4 | pKd | 5.34 |
| CC(C)=CCc1c(O)cc2c(c1O)C(=O)C[C@@H](c1ccc(O)cc1)O2 | CYP1B1 | enzyme activity, inhibitor, fluorescence | 15 min, pH 7.4 | pKi | 6.64 |
| CC(C)(C)[C@H](NC(=O)[C@H](CCONC(=N)N)NC(=O)Cc1ccc(CN)cc1)C(=O)N[C@@H](CCONC(=N)N)C(=O)NCc1ccc(C(=N)N)cc1 | F10 trypsin-like site | enzyme activity, inhibitor | pH 8 | pKi | 4.33 |
| NCC(O)c1ccc(O)c(O)c1F (centres unmarked) | Beta-2 adrenergic receptor (ADRB2, Homo sapiens, UniProt P07550, N293F) | ligand displacement, radioligand | cell membranes | pKi | 3.67 |
| CC(C)C[C@H](NC(=O)[C@H](CCC(N)=O)NC(=O)[C@H](CC(C)C)NC(=O)[C@H](CO)NC(=O)[C@H](CO)NC(=O)[C@@H]1CCCN1C(=O)[C@H](Cc1c[nH]c2ccccc12)NC(=O)[C@H](CCC(N)=O)NC(=O)[C@H](Cc1c[nH]c2ccccc12)NC(=O)[C@H](Cc1c[nH]c2ccccc12)NC(=O)[C@@H](N)Cc1c[nH]cn1)C(=O)N[C@@H](CCCNC(=N)N)C(=O)NCC(=O)NCC(=O)NCC(=O)N[C@@H](CO)C(=O)O | MMP2 | enzyme activity, inhibitor, fluorescence | – | pIC50 | 7.11 |
| COc1cccc2c1C(=O)c1c(O)c3c(c(O)c1C2=O)C[C@@](O)(C(=O)CO)C[C@@H]3O[C@H]1C[C@H](N)[C@H](O)[C@H](C)O1 | Ileal sodium/bile acid cotransporter (SLC10A2, Homo sapiens, UniProt Q12908) | transporter uptake, inhibitor | – | pKi | 4.00 |
| O=C(N[C@H]1COC(=O)[C@@H](NC(=O)c2cccc(O)c2[O-])COC(=O)[C@@H](NC(=O)c2cccc(O)c2[O-])COC1=O)c1cccc(O)c1[O-].[Fe+3] | Neutrophil gelatinase-associated lipocalin (LCN2, Homo sapiens, UniProt P80188, C107S) | binding, fluorescence | pH 5.5 | pKd | 9.82 |
| CC[C@H](C)[C@H](NC(=O)[C@H](CCCCN)NC(=O)[C@H](CO)NC(=O)[C@H](CC(=O)O)NC(=O)[C@H](CCCCN)NC(=O)[C@H](CCCCN)NC(=O)CNC(=O)[C@H](Cc1c[nH]cn1)NC(=O)[C@@H](N)CCC(N)=O)C(=O)N[C@H](C(=O)N[C@@H](C)C(=O)N[C@@H](Cc1c[nH]cn1)C(=O)N[C@@H](Cc1ccccc1)C(=O)N[C@@H](CCSC)C(=O)N[C@@H](CCCNC(=N)N)C(=O)N[C@@H](CC(C)C)C(=O)N1CCC[C@H]1C(=O)N[C@@H](CCCCN)C(=O)N[C@@H](C)C(=O)O)[C@@H](C)O | PCNA | binding, ITC | pH 7.4 | pKd | 5.06 |
| NCC(O)c1cc(O)c(O)cc1F (centres unmarked) | Beta-2 adrenergic receptor (ADRB2, Homo sapiens, UniProt P07550, N293A) | ligand displacement, radioligand | cell membranes | pKi | 2.26 |
| CC(C)C[C@H](NC(=O)[C@H](Cc1ccccc1)NC(=O)c1cnccn1)B(O)O | Coagulation factor X (F10, Homo sapiens, UniProt P00742) | enzyme activity, inhibitor | – | pIC50 | < 4.48 |
| COc1cccc(OC)c1-c1cc(C(=O)NC2(C(=O)O)CCCCC2)nn1-c1ccc(F)cc1 | Ntsr1 | calcium signal, antagonist, fluorescence | – | Kb | > 10 µM |
| CC(C)(C)[C@H](NC(=O)[C@H](CCONC(=N)N)NC(=O)Cc1ccc(CNC(=N)N)cc1)C(=O)N[C@@H](CCCCN)C(=O)NCc1ccc(C(=N)N)cc1 | F10 trypsin-like site | enzyme activity, inhibitor | pH 8 | pKi | 4.59 |
| CCCCOc1ccc(C(=O)CCN2CCCCC2)cc1 | Histamine H3 receptor (HRH3, Homo sapiens, UniProt Q9Y5N1) | ligand displacement, radioligand | – | pIC50 | 5.41 |
| CCOC(=O)C(CC)(CCCSCCOCCOCCOCCOCCNC(=O)OC(C)(C)C)NC(=O)c1ccc(C2CC2)c(Cc2ccc(F)cc2)n1 (centres unmarked) | Cannabinoid receptor 2 (CNR2, Homo sapiens, UniProt P34972) | cAMP, agonist | – | pEC50 | 7.89 |
| CC[C@H](C)[C@H](NC(=O)[C@H](CCCCN)NC(=O)[C@H](CO)NC(=O)[C@H](CC(=O)O)NC(=O)[C@H](CCCCN)NC(=O)[C@H](CCCCN)NC(=O)CNC(=O)[C@H](Cc1c[nH]cn1)NC(=O)[C@@H](N)CCC(N)=O)C(=O)N[C@H](C(=O)N[C@@H](CC(=O)O)C(=O)N[C@@H](Cc1c[nH]cn1)C(=O)N[C@@H](C)C(=O)N[C@@H](CCSC)C(=O)N[C@@H](CCCNC(=N)N)C(=O)N[C@@H](CC(C)C)C(=O)N1CCC[C@H]1C(=O)N[C@@H](CCCCN)C(=O)N[C@@H](C)C(=O)O)[C@@H](C)O | PCNA | binding, ITC | pH 7.4 | pKd | 4.38 |
| COc1ccc(-c2cc(C(=O)N[C@H](C(=O)O)C3CCCCC3)nn2-c2ccnc3cc(Cl)ccc23)c(OC)c1 | Ntsr1 | calcium signal, antagonist, fluorescence | – | Kb | > 10 µM |
